High-throughput results deposited in PubChem BioAssay by several laboratories.
H9c2 TAG inh: triacylglycerol accumulation inhibition | H9c2 cells, Nile Red lipid (TAG) fluorescence; cells loaded with 200 µM oleic acid | inhibition, % at 12.5 µM | 230,000 tested, 0.66% active | AID 651582;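 active = pattern-corrected inhibition of lipid staining of at least 50% with the nuclear-stain viability signal not falling by more than 50%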
AHR activator: activators of human aryl hydrocarbon receptor | P35869 | AHR-responsive luciferase reporter cells, luminescence | activation, % at 5 µM | 320,000 tested, 2.5% active; in the data active = activation above about 47%
SMARCA2 activ: SMARCA2 function activation, primary screen | MG213 cells, MMTV-luciferase reporter, dexamethasone, overnight | activation, % at 9.1 µM | 370,000 tested, 1% active; in the data active = activation above about 7.8%
TbMetRS inhib: blocks T. brucei methionyl-tRNA synthetase activity; purified T. brucei MetRS, ATP depletion, Kinase-Glo luminescence; inhibition, % at 11.9 µM; 360,000 tested, 0.4% active; AID 624268;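 active = inhibition above a per-plate cutoff of the control wells' mean inhibition plus 3 SD, cut at about 5.5% in these data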
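Dosing: 11.9 µM single point; system: parasite MetRS enzyme; technique: luminescence of leftover ATP; times: 15 min enzyme-compound preincubation, 2 h reaction, 10 min detection, 25 °C; replicates: each compound tested once; read-out basis: percent inhibition relative to median high and low control wells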
Efflux pump mplx: blocks antifungal efflux pumps in multiplex yeast assay | S. cerevisiae Candida pump triplex, Nile Red efflux | inhibition, % at 10 µM | 330,000 tested, 0.44% active;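 active = plate passing quality check with inhibition over a set limit, or well fluorescence over plate mean plus 4 SD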;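 note: Nile Red retained in pooled yeast measured as flow cytometry median fluorescence; higher means more Nile Red kept so more efflux inhibition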
Tb MetRS conf: confirmation of Trypanosoma brucei MetRS inhibitors. shares compounds with TbMetRS inhib. AID 624412. 1,400 tested, 93% active. inhibition, % at 11.9 µM. T. brucei MetRS enzyme, luminescence (ATP depletion); in the data active = inhibition above about 7%
Jurkat cytotox: kills Jurkat cells in T. brucei MetRS counterscreen | shares compounds with TbMetRS inhib | inhibition, % at 8.3 µM | Jurkat cells viability, ATP luminescence | 1,400 tested, 12% active; in the data active = inhibition above about 15%
TbMetRS FP orth: T. brucei MetRS inhibition, orthogonal assay. AID 651607. purified T. brucei MetRS, fluorescence polarization. shares compounds with TbMetRS inhib. 1,400 tested, 44% active. inhibition, % at 11.9 µM; in the data active = inhibition above about 17%
Numbers stand for hits; n = inactive; x = no result given. Hits are enriched below; roughly 4.1% of the tested compounds scored in any of these assays.

SMILES	H9c2 TAG inh	AHR activator	SMARCA2 activ	TbMetRS inhib	Efflux pump mplx	Tb MetRS conf	Jurkat cytotox	TbMetRS FP orth
O=C(Cn1nnc(-c2ccc3c(c2)OCO3)n1)NCc1ccccc1	n	n	n	n	n	x	x	x
COC(=O)[C@]12C[C@H](CC(=O)N3CCC(c4ccccc4)CC3)C(=O)N(CCc3ccc(OC)c(OC)c3)C1=C[C@H](C1CCCC1)O[C@@H]2C	x	x	n	x	x	x	x	x
C=CC(=O)Nc1sc2c(c1C(N)=O)CCCC2	n	n	n	n	n	x	x	x
O=C(CSCc1nc2ccccc2[nH]1)N1CCN(c2cccc(Cl)c2)CC1	x	n	n	13.2	n	26.1	n	n
COC(=O)c1ccc(Cn2ccc3ccc(-c4ccc5ccn(C(=O)C6CCCCC6)c5c4)cc32)cc1	x	x	n	x	x	x	x	x
Cc1ccc(Cc2c(-c3cccc(Br)c3)nc3ccc(C)cn23)cc1	x	x	n	x	x	x	x	x
Nc1nc(Cl)cc(=O)n1Cc1ccc(Cl)cc1	n	n	n	9.4	n	18.3	n	n
CCNC(=S)N(Cc1cc2cc(C)ccc2[nH]c1=O)C1CCCC1	x	n	n	11.3	n	21.7	n	n
O=C(O)c1ccc(CSc2nc3ccc(NC(=O)c4ccccc4C(=O)O)cc3s2)cc1	n	n	n	n	n	x	x	x
O=[N+]([O-])c1ccc2nc(SCc3cn4ccccc4n3)[nH]c2c1	x	n	n	17.4	n	35.2	n	21.4
CC(C)(C)OC(=O)N1CCC2CCN(S(=O)(=O)c3ccccc3)CC21 (stereo not drawn)	x	x	n	x	x	x	x	x
O=c1c(OC2OC(CO)C(O)C(O)C2OC2OC(CO)C(O)C(O)C2O)c(-c2ccc(O)cc2)oc2cc(O)cc(O)c12 (stereo not drawn)	x	n	n	7.1	n	21.7	n	22.5
O=C(O)c1ccccc1-c1ccc(C=c2sc3nc4cc(Br)cnc4n3c2=O)o1	n	x	n	n	x	x	x	x
CCN(CC(=O)Nc1ccc(OC)cc1)C(=O)c1ccc2c(c1)NC(=O)C(C)S2 (stereo not drawn)	n	n	n	17.8	n	48.2	n	24.1
CCOc1ccccc1Nc1nnc(C)c(=O)[nH]1	n	n	n	n	n	x	x	x
Cc1cc(F)ccc1C(=O)N1CCC(Oc2cccnc2)CC1	x	x	n	x	x	x	x	x
CCCCCCC#Cc1cncc(C(=O)NNC(=O)Nc2cc(Cl)cc(Cl)c2)c1	n	n	n	n	n	x	x	x
Nc1ccc2c(c1)C(=O)C(=O)c1ccccc1-2	n	n	n	21.9	n	15.4	97.2	n
Cc1[nH]c2ccccc2c1-c1csc(NC(=O)CSCC(=O)O)n1	n	n	n	n	n	x	x	x
COc1cccc(-c2nnc(SCC(=O)Nc3cccc4ccccc34)n2Cc2ccco2)c1	x	x	n	x	x	x	x	x
O=C(c1ccccc1)N1CCN(c2ccccc2)CC1	n	x	n	n	x	x	x	x
O=C(Nc1ccc(Cl)cc1)N(Cc1nc2ccccc2c(=O)[nH]1)Cc1cccs1	x	n	n	9.8	n	37.7	n	18.9
CCCCn1c(NS(=O)(=O)c2ccccc2)c(S(=O)(=O)c2ccc(C)cc2)c2nc3ccccc3nc21	x	n	n	15.6	n	12.2	n	n
Cc1nn(-c2ccccc2)c(Cl)c1/C=N/NC(=O)OC(C)(C)C	x	n	n	n	n	x	x	x
CC(C)(C)OC(=O)N1c2ccccc2[C@]2(N3CCCC3)C[C@H](C(=O)O)N(C(=O)OC(C)(C)C)[C@H]12	x	x	n	x	x	x	x	x
SMILES	H9c2 TAG inh	AHR activator	SMARCA2 activ	TbMetRS inhib	Efflux pump mplx	Tb MetRS conf	Jurkat cytotox	TbMetRS FP orth
C=CCn1c(COc2ccc(Cl)cc2)nnc1SCC(=O)c1ccc(-c2ccccc2)cc1	x	x	n	x	x	x	x	x
COc1cccc(CNC(=O)[C@H]2CCCN2C(=O)[C@H]2CCCN2C(=O)c2ccc(Cl)cc2)c1	x	x	n	x	x	x	x	x
CCOC(=O)c1nnn(CC(=O)NC(=O)Nc2ccccc2)c1C(=O)OCC	n	n	n	7.3	n	19.9	n	n
Cc1ccc(S(=O)(=O)Nc2ccnc3ccccc23)cc1	n	n	n	7.0	n	14.7	n	n
CCCCC#Cc1cncc(C(=O)NN)c1	n	n	n	5.7	n	n	n	n
O=C(COC(=O)CCCOc1ccc(Cl)cc1Cl)Nc1cccc(Cl)c1	x	n	n	31.4	n	44.9	n	48.9
COC(=O)CSc1nnc(-c2cccs2)o1	x	x	n	x	x	x	x	x
COc1ccc(/C=N/n2c(=S)n(C)c3ccccc32)cc1OC	x	n	n	n	n	x	x	x
CC(C)(C)c1ccc(-c2cn(C[C@H](Cc3ccccc3)n3c(=O)c4ccccc4n3Cc3ccccc3)nn2)cc1	x	x	n	x	x	x	x	x
O=C1CC(N(CCc2ccccc2)C(=S)Nc2ccccc2)C(=O)N1c1ccc(Br)cc1 (stereo not drawn)	x	n	n	96.6	n	98.8	n	129.7
C[C@@H]1CN([C@@H](C)CO)C(=O)c2cc(NC(=O)Nc3ccccc3)ccc2O[C@@H](C)CCCCO[C@H]1CN(C)C(=O)Nc1ccc(C(F)(F)F)cc1	n	x	n	17.5	x	22.4	n	n
Cc1ccc(NC(=O)COC(=O)C2(c3ccc(Cl)cc3)CCCC2)cc1	x	n	n	6.9	n	12.1	n	n
C[C@@H]1CCCCO[C@H](CN(C)C(=O)Nc2ccc(F)cc2)[C@@H](C)CN([C@H](C)CO)C(=O)c2cc(NC(=O)c3ccccc3)ccc2O1	n	x	n	n	x	x	x	x
CCCCn1c(NC(=O)c2ccc(Br)o2)c(S(=O)(=O)c2ccccc2)c2nc3ccccc3nc21	x	n	n	6.0	n	11.3	n	n
CCN(C(=O)COC(=O)c1ccc(Sc2ncn[nH]2)c([N+](=O)[O-])c1)c1ccccc1C	x	x	n	x	x	x	x	x
C#CCN(C)CCCOc1ccc(Cl)cc1Cl	n	n	n	7.3	n	18.2	n	n
O=C(CN1C(=O)C2(OCCCO2)c2ccccc21)NCc1ccc(F)cc1	x	x	n	x	x	x	x	x
CCCC(=O)OC12CCCN(C1)/C(=C/c1ccc(OC)cc1)C2 (stereo not drawn)	x	x	n	x	x	x	x	x
c1ccc2sc(-c3ccncc3)nc2c1	n	n	n	n	n	x	x	x
COc1cc(OC)c(C(=O)N2CCN(c3ccccn3)CC2)cc1OC	x	n	n	n	n	x	x	x
